Measurements from ChEMBL document CHEMBL1135705, “Correlation of the antibacterial activities of cationic peptide antibiotics and cationic steroid antibiotics” (2002).
In brackets after ≈: the same amount, converted by molar mass.

Key:
Salmonella typhimurium = assay: Antibacterial activity against Gram-negative bacteria -Salmonella Typhimurium (ATCC 14028); assay type: functional, Salmonella enterica subsp. enterica serovar Typhimurium; conditions: Salmonella enterica
Escherichia coli = assay: Antibacterial activity against Gram-negative bacteria- Escherichia coli (ATCC 25922); assay type: functional
Staphylococcus aureus = assay: Antibacterial activity against Gram-positive bacteria -S. aureus (ATCC 25923); assay type: functional
Streptococcus pyogenes = assay: Antibacterial activity against Gram-positive bacteria-Streptococcus pyogenes (ATCC 19615); assay type: functional
[1] = Compound was evaluated for minimum hemolytic concentration; assay type: functional
How it was run: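 Hemolysis was tested up to 200 µg/mL. Higher concentrations could not be used because of limited solubility.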

Row | SMILES | MIC (Salmonella typhimurium) [µg/mL] | MIC (Escherichia coli) [µg/mL] | MIC (Staphylococcus aureus) [µg/mL] | MIC (Streptococcus pyogenes) [µg/mL] | MHC [1] [µg/mL]
1 | C[C@H](CCCNCCCNCCCN)[C@H]1CC[C@H]2[C@@H]3[C@H](OCCCN)CC4C[C@H](OCCCN)CC[C@]4(C)[C@H]3C[C@H](OCCCN)[C@]12C (stereo not given in full) | 12 (≈ 17.7 µM) | 7.3 (≈ 10.7 µM) | 2 (≈ 2.95 µM) | 1.6 (≈ 2.36 µM) | > 200
2 | C[C@H](CCCO)[C@H]1CC[C@H]2[C@@H]3[C@H](OCCCN)CC4C[C@H](OCCCN)CC[C@]4(C)[C@H]3C[C@H](OCCCN)[C@]12C (stereo not given in full) | 43 (≈ 76 µM) | 36 (≈ 63.6 µM) | 2 (≈ 3.53 µM) | 4.2 (≈ 7.42 µM) | 100
3 | C[C@H](CCCN(CCCN)CCCN)[C@H]1CC[C@H]2[C@@H]3[C@H](OCCCN)CC4C[C@H](OCCCN)CC[C@]4(C)[C@H]3C[C@H](OCCCN)[C@]12C (stereo not given in full) | 25 (≈ 36.8 µM) | 6.6 (≈ 9.72 µM) | 4.6 (≈ 6.77 µM) | 3 (≈ 4.42 µM) | > 200
